Bioassay records: PubChem BioAssay, The Scripps Research Institute Molecular Screening Center
OX1R antag-1: OX1R (HCRTR1) antagonists, primary screen, fluorescence, CHO/OX1R cells, Fluo-8 calcium, orexin A; Orexin/Hypocretin receptor type 1 (Homo sapiens), O43613; Fluo-8 calcium fluorescence; inhibition, % at 5 µM; 330,000 tested, 0.43% active; AID 434989, 2010;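 active = inhibition above its plate's threshold, mean inhibition of all tested compounds on the plate plus 3 SD, cut at about 37% in these data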
Target sequence (O43613 whole entry, looked up): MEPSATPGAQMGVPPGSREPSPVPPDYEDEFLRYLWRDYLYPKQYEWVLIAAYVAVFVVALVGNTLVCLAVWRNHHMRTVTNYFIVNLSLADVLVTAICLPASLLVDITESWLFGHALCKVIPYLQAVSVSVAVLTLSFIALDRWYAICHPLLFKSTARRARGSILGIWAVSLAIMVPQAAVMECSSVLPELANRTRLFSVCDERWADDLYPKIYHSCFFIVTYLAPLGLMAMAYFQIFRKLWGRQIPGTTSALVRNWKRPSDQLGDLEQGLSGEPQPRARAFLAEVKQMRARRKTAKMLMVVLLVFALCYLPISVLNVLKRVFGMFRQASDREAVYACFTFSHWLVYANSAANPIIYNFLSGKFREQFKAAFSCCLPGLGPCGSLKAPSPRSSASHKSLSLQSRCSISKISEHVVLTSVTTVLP
GalR3 antagonist: GalR3 antagonists in HEK293 cells, primary screen, cell-based, fluorescence readout; Galanin receptor type 3 (Homo sapiens), O60755; HEK293 GalR3-CNG cAMP membrane potential fluorescence; galR3 body fused to GalR1 C-terminus; inhibition, % at 3 µM; 360,000 tested, 0.44% active;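 active = inhibition above the screen-wide average plus 3 SD, cut at about 13% in these data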;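 note: forskolin and galanin both at EC90 stimulate the cells; cAMP rise reported by CNG channel membrane potential dye signal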
GPR7 antag: GPR7 receptor antagonists, primary screen, cell-based, fluorescence, single concentration; AID 1861, 2009; inhibition, % at 4.4 µM; 290,000 tested, 1.1% active; Neuropeptides B/W receptor type 1 (Homo sapiens), P48145; GPR7-expressing cells, fluorescence antagonist assay; in the data active = inhibition above about 16%, passing the limit was not always enough;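 note: cells stimulated with the agonist NPW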
Target sequence (P48145 whole entry, looked up): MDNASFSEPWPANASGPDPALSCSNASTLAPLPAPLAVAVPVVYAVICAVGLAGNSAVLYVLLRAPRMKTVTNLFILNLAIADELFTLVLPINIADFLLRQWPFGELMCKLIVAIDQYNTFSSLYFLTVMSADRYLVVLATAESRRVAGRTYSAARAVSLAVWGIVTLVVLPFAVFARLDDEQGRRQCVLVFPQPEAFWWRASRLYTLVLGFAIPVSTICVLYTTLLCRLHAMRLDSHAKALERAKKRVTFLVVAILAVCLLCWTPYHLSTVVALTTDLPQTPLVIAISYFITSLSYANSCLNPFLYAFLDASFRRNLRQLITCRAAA
CHO parental Ca: ATP-evoked calcium signal inhibitors, parental CHO, primary screen, counter-screen for OX1R antagonist project, cell-based, fluorescence, Fluo-8 calcium dye; parental CHO-K1, ATP-induced calcium, Fluo-8 fluorescence; inhibition, % at 5.6 µM; 330,000 tested, 0.63% active;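 active = inhibition above that plate's mean sample inhibition plus 3 SD, cut at about 26% in these data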
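Measured by: calcium-sensitive Fluo-8 fluorescence / Test system: CHO parental line / Controls: ATP-challenged DMSO wells low, unchallenged DMSO wells high / Measure: % inhibition / Compound: single nominal dose of 5.6 µM per compound / Replicates: single well per compound, no replicates / Reagent: ATP as calcium-mobilizing challenge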
OX1R antag-2: antagonists of human orexin 1 receptor (OX1R); AID 485270, 2010; inhibition, % at 6.6 µM; 330,000 tested, 1.8% active; OX1R-expressing cells, FRET antagonist read-out; Orexin/Hypocretin receptor type 1 (Homo sapiens), O43613; in the data active = inhibition mostly above about 38%, no sharp cut-off; inactive = mostly below about 40%
Of the large screens only hits and unclear results are named; the others gave an inactive call. Hits are enriched below; roughly 3.1% of the tested compounds scored in any of these assays.

COc1ccc(C(NC(=O)c2cc(OC)ccc2OC)c2ccccc2)cc1 (stereo not given)	none
FC(F)(F)c1cc(-c2ccccc2)nc2ncnn12	none
O=C(Cc1ccccc1)NCC(=O)N/N=C/c1ccc([N+](=O)[O-])s1	OX1R antag-2 52
Cc1cc2cc(OCC(=O)O)ccc2n1C	OX1R antag-2 59
O=[N+]([O-])c1ccc(NCCNCCOc2nonc2-c2ccccc2)c([N+](=O)[O-])c1	OX1R antag-2 43
COc1ccc(CC(=O)N(Cc2ccccc2)c2ccccc2)cc1S(=O)(=O)N1CCOCC1	OX1R antag-2 58.0
Cc1cccc(-n2ccc(=O)c(C(=O)Nc3ccc(S(=O)(=O)Nc4onc(C)c4C)cc3)n2)c1	none
O=C1c2ccc(Oc3ccc([N+](=O)[O-])cc3)cc2C(=O)N1CCCO	none
CC(=O)N1CCN(c2ccc(N3CCN(C(C)=O)[C@@H](C)C3)c(C)c2)[C@H](C)C1	none (no result: OX1R antag-1, GPR7 antag, CHO parental Ca, OX1R antag-2)
CS(=O)(=O)N(CCc1ccccc1)CC(=O)N1CCCCCC1	none (no result: OX1R antag-1, GPR7 antag, CHO parental Ca, OX1R antag-2)
NC(=O)c1ccc(SCC(=O)OCC(=O)N2CCCC2=O)c([N+](=O)[O-])c1	OX1R antag-2 67 (no result: GPR7 antag)
CCN(C[C@H]1N[C@@](C)(C(=O)OC)[C@H]2C(=O)N(C)C(=O)[C@@H]12)C(=O)COC	none (no result: GPR7 antag)
Cc1occc1-c1nnc(SCC(=O)Nc2nc(C(C)(C)C)cs2)o1	CHO parental Ca 36
COc1cc(/C=N/NC(=O)c2cc(-c3ccccc3)nc3ccccc23)ccc1O	none
Cc1ccc(NC2=CC(=O)C(=O)c3ccccc32)cc1	OX1R antag-2 52
Oc1cccc(Nc2nc(O)c(/C=C3\C=Nc4ccccc43)s2)c1	none
COCCN(C(=O)CSc1nnc(-c2ccccc2OC)o1)c1c(N)n(CC(C)C)c(=O)[nH]c1=O	none (no result: GPR7 antag)
CCn1c(SCC(=O)Nc2nc3ccccc3s2)nc2c(c1=O)SC(C)C2 (stereo not given)	none
CN(CC(=O)NCc1cccs1)S(=O)(=O)c1cccc2nsnc12	OX1R antag-2 51
CCCCC(O)(c1ccc(F)cc1)C(CN1CCOCC1)c1ccc(Cl)cc1 (stereo not given)	none
COc1ccccc1CCn1cnc(-c2cccc(Cl)c2)c1CC(C)C	none (no result: OX1R antag-1, GPR7 antag, CHO parental Ca, OX1R antag-2)
COC(=O)c1ccc(CSc2nnc(C)s2)cc1	none
O=[N+]([O-])c1ccc2c(c1)nc1n2CCN(c2ccccc2)C1	none
CCN(CC)S(=O)(=O)c1ccc2oc(SCc3ccc(F)cc3)nc2c1	CHO parental Ca 40
CC(=O)Nc1ccc(NS(=O)(=O)c2ccc(C)cc2)c([N+](=O)[O-])c1	none
O=C(Nc1ccccc1C(=O)N1CCCCCC1)c1cccc([N+](=O)[O-])c1	OX1R antag-2 53
O=C(OCc1nnc(-c2ccc(Cl)cc2)o1)c1ccncc1	none
COc1cc(NC(=O)CSCC(=O)Nc2cc(OC)cc(OC)c2)cc(OC)c1	OX1R antag-2 63.1 (no result: GalR3 antagonist)
COCCCn1c(=O)c2sccc2n2c(CCCC(=O)NCc3cccc(OC)c3)nnc12	none
COC(=O)c1ccc(OC(=O)CS(=O)c2ccccc2[N+](=O)[O-])cc1 (stereo not given)	OX1R antag-2 62.7
Cc1cc(Nc2cc(C(F)(F)F)cc(C(F)(F)F)c2)cc(=O)n1-c1cc(C(F)(F)F)cc(C(F)(F)F)c1	none (no result: OX1R antag-1, GPR7 antag, CHO parental Ca, OX1R antag-2)
CCOc1ccc(C(=O)NCC(=O)OCCCC(=O)c2ccc(F)cc2)cc1OCC	none (no result: GPR7 antag)
CC1CCC2(CC1)NC(=O)N(CC(=O)c1ccc(CNC(=O)C(C)(C)C)s1)C2=O (stereo not given)	OX1R antag-2 35 (no result: GPR7 antag)
O=C1CCc2cc(S(=O)(=O)NCCC(=O)NC3CCCCC3)ccc2N1	none
COc1ccc(C2CC(=O)C(c3cccc(Cl)c3)=CN2Cc2ccccc2)cc1 (stereo not given)	none (no result: OX1R antag-1, GPR7 antag, CHO parental Ca, OX1R antag-2)
CCOC(=O)c1oc2ccc(S(=O)(=O)n3nc(-c4ccc(OC)cc4)cc3N)cc2c1C	none
COc1ccc(OC)c(CCNC(=O)CCC(=O)N2CCOc3ccc(C)cc32)c1	OX1R antag-2 39 (no result: GalR3 antagonist)
CN1CCCCC(NC(=O)CSc2ccccc2)C1=O (stereo not given)	none (no result: OX1R antag-1, GPR7 antag, CHO parental Ca, OX1R antag-2)
Oc1ccc(Br)cc1C=Nc1ccc2c3c(cccc13)CC2	OX1R antag-1 56, CHO parental Ca 42
COC(=O)c1c(S(=O)(=O)NCc2ccccc2)sc(C(=O)O)c1C	none
Cc1noc(/C=C/c2ccccn2)c1[N+](=O)[O-]	OX1R antag-2 62.5
COC(=O)NNC(=O)c1ccc(Cl)cc1Cl	none
COc1cccc(NC(=O)CN(C)C(=O)CSCC(=O)Nc2ccc(C)cc2)c1	OX1R antag-2 29.6 (no result: GPR7 antag)
CCNc1nc(NCC)nc(N/N=C/c2ccc([N+](=O)[O-])o2)n1	OX1R antag-2 53.8
COC(=O)C(Cc1ccc(OC(=O)c2ccc(C(F)(F)F)cc2)cc1)N1Cc2ccccc2C1=O (stereo not given)	CHO parental Ca 40 (no result: GalR3 antagonist)
CC(C)C(c1nnnn1C(C)(C)C)N1CCOCC1 (stereo not given)	none
COc1ccc(Cl)cc1NC(=O)CN(C)C(=O)c1sccc1-c1ccccc1	OX1R antag-2 38.7 (no result: GPR7 antag)
COc1ccc(OCC(=O)Nc2ccc(N3CCN(C(=O)c4ccccc4)CC3)c(Cl)c2)cc1	CHO parental Ca 43
COCCOC(=O)c1[nH]c2c(c1C)C(=O)CC(c1ccccc1)C2 (stereo not given)	CHO parental Ca 42 (no result: GalR3 antagonist)
COc1ccc(NS(=O)(=O)c2cccc(C(=O)NNC(=O)CNC(=O)c3ccccc3F)c2)cc1	none (no result: GPR7 antag)
Cc1cc(C)c(C(N)=O)c(SCC(=O)c2cc(C)n(-c3cc(C)on3)c2C)n1	CHO parental Ca 31.4 (no result: GPR7 antag)
CS(=O)(=O)c1ccc2nc(NC(=O)Nc3ccc(Cl)c(Cl)c3)sc2c1	none
CCn1c(Cc2ccc(OC)cc2)nnc1SCC(=O)N1CCN(c2ccccc2)CC1	OX1R antag-2 47
CC(=O)OCCN1C(=O)c2cccc3cc([N+](=O)[O-])cc(c23)C1=O	OX1R antag-2 69 (no result: GalR3 antagonist, GPR7 antag)
CCCn1c(SCC(=O)Nc2ccc(Cl)cc2F)nc(O)cc1=O	none (no result: GPR7 antag)
CN(CCOC(=O)c1ccc2c(c1)OCCO2)Cc1ccccc1	GPR7 antag 20.0
CNC(=O)c1ccc(CN(C)CC(=O)Nc2ccccc2C(=O)NC2CC2)cc1	none (no result: GPR7 antag)
CCN(c1ccc(OC)cc1)S(=O)(=O)c1nnc(NC(=O)c2ccc(C)cc2)s1	none (no result: GalR3 antagonist)
COc1cccc(OC)c1OCCCc1c(C)n[nH]c1C	GPR7 antag 16
CC1CCCCN1C(=O)NC1CC(=O)N(c2ccc3c(c2)OCCO3)C1 (stereo not given)	none (no result: GPR7 antag)
CCNc1ccc(C(=O)OCC(=O)NCCN2C(=O)CSC2=O)cc1[N+](=O)[O-]	OX1R antag-2 68
Cc1ccc(C2(C)NC(=O)N(CC(=O)N(C)CC(=O)Nc3cccc4ccccc34)C2=O)cc1 (stereo not given)	none (no result: GPR7 antag)
